How the values were obtained:
Cavia porcellus = species: Cavia porcellus; experiment: Ratio of Ki for sigma2 receptor in Hartley guinea pig brain to Ki for sigma1 receptor in Hartley guinea pig brain
Procedure, shortened: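 Selectivity is expressed as the sigma2/sigma1 Ki ratio. The sigma1 Ki comes from [3H](+)-pentazocine displacement and the sigma2 Ki from [3H]DTG displacement, both in guinea pig brain. Each Ki is from Cheng-Prusoff, using Kd 2.3 nM and 23.9 nM respectively, with duplicates repeated 3–6 times.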

[1] = biological target: T1, Sigma non-opioid intracellular receptor 1 (Cavia porcellus, UniProt Q60492); experiment: Displacement of [3H](+)-PTZ from sigma1 receptor in Hartley guinea pig brain
[2] = biological target: Delta-type opioid receptor (Mus musculus) (UniProt P32300); experiment: Displacement of [3H]NTI from delta opioid receptor in mouse brain; format: tissue-based; set-up: concentration or dose not given beside the values
Procedure, shortened: (§1)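 Brain membranes came from guinea pig for mu and kappa and from mouse for delta. Radioligands were [3H]DAMGO (mu), [3H]NTI (delta) and [3H]U69,593 (kappa). The read-out is percent displacement of radioligand binding at a single concentration of 1–2 of test compound.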

[3] = biological target: Kappa-type opioid receptor (Cavia porcellus) (UniProt P41144); experiment: Displacement of [3H]U69593 from kappa opioid receptor in guinea pig brain; set-up: concentration or dose not given beside the values; procedure, shortened: as §1
[4] = Displacement of [3H]DTG from sigma2 receptor in Hartley guinea pig brain; set-up: species or system Cavia porcellus
[5] = biological target: Mu-type opioid receptor (Cavia porcellus) (UniProt P97266); experiment: Displacement of [3H]DAMGO from mu opioid receptor in guinea pig brain; set-up: concentration or dose not given beside the values; procedure, shortened: as §1
[6] = biological target: T1, Sigma non-opioid intracellular receptor 1; experiment: Displacement of [3H]pentazocine from sigma1 receptor in guinea pig membrane in presence of phenytoin; format: cell membranes
Procedure, shortened: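 [3H](+)-pentazocine sigma1 binding run as the standard assay, but with phenytoin in 0.15 M NaOH vehicle added to every tube; parallel controls received NaOH only. Trials performed in duplicate, 3–5 trials; ratio of IC50 with versus without phenytoin used for agonist/antagonist profiling.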

[7] = biological target: T2, 5-hydroxytryptamine receptor 1A (Homo sapiens, UniProt P08908); experiment: Binding affinity to 5HT1A receptor
T2 sequence (P08908 whole entry): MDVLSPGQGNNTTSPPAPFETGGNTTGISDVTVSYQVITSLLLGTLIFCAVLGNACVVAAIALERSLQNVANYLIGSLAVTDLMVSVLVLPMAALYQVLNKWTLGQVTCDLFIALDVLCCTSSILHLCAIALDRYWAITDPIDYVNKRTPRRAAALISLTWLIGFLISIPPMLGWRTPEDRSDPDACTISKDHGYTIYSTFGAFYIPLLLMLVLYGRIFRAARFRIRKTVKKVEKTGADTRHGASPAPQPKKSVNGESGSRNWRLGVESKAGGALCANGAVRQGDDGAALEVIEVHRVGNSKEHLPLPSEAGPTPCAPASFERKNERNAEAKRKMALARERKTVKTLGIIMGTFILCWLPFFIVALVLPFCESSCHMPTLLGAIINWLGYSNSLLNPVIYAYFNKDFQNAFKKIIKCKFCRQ

[8] = biological target: T1, Sigma non-opioid intracellular receptor 1; experiment: Displacement of [3H]pentazocine from sigma1 receptor in guinea pig membrane; format: cell membranes
D(2) dopamine receptor = D(2) dopamine receptor (Homo sapiens, UniProt P14416); experiment: Binding affinity to dopamine D2 receptor
[9] = biological target: Sigma non-opioid intracellular receptor 1 (Cavia porcellus) (UniProt Q60492); experiment: Ratio of IC50 for sigma1 receptor in absence of phenytoin to in presence of phenytoin in guinea pig membrane; format: cell membranes
Procedure, shortened: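 Sigma1 competition binding against [3H](+)-pentazocine in guinea pig brain homogenates, with phenytoin in 0.15 M NaOH vehicle added to every tube, alongside controls given only 0.15 M NaOH. Incubation medium was pH 7.44 at 37 °C with the NaOH additions. Ratio is IC50 without phenytoin over IC50 with it. Run in duplicate, repeated 3–6 times.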

[10] = Binding affinity to sigma receptor

Chain of Kappa-type opioid receptor (Cavia porcellus) (P41144 whole entry): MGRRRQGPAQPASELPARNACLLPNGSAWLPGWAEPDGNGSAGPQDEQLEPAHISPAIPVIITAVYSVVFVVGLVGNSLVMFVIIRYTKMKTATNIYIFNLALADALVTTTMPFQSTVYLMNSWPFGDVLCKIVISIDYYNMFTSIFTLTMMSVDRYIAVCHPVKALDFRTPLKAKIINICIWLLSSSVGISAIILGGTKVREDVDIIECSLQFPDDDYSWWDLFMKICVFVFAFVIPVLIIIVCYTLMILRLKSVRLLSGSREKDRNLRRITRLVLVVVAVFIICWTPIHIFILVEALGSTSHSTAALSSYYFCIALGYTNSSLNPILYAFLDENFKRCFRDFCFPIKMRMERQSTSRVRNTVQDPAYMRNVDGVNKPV
Chain of Mu-type opioid receptor (Cavia porcellus) (P97266 whole entry): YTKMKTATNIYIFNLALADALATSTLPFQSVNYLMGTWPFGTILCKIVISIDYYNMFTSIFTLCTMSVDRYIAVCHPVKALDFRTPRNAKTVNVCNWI
Chain of Delta-type opioid receptor (Mus musculus) (P32300 whole entry): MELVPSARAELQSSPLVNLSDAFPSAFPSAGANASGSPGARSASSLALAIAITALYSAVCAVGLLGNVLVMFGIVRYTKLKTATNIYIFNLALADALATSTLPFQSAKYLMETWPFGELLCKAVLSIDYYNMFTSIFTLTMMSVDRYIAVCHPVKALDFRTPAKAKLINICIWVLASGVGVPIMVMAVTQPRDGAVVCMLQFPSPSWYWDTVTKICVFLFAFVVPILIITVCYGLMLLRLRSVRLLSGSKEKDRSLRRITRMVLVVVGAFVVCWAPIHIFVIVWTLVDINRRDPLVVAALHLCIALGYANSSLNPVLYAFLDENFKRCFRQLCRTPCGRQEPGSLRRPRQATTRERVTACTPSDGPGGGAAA
T1 sequence (Q60492 whole entry): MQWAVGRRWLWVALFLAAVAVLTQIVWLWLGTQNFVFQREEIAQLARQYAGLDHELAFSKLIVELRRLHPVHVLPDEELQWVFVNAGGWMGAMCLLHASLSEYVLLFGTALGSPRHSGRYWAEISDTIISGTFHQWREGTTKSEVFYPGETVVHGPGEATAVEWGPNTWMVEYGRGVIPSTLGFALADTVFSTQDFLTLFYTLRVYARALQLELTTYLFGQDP
Chain of D(2) dopamine receptor (P14416 whole entry): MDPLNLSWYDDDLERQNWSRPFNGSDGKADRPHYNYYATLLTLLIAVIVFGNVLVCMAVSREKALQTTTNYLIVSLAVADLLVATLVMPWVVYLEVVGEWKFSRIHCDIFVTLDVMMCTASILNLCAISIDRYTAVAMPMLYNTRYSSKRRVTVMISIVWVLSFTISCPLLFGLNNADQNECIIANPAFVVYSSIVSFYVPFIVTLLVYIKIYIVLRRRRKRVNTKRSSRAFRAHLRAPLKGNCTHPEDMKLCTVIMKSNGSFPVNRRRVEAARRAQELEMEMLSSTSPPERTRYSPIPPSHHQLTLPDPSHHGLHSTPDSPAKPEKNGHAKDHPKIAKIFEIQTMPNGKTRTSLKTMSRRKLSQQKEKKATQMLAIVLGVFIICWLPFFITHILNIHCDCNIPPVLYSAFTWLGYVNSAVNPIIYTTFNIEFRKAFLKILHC
Chain of Sigma non-opioid intracellular receptor 1 (Cavia porcellus) (Q60492 whole entry): as the sequence (Q60492 whole entry) above

Cc1ccc(CN2CCN(CCCc3ccccc3)CC2)cc1
Ratio Ki (Cavia porcellus): 15
Ki [1]: 1.17 nM
Activity [2]: < 5%
Activity [3]: < 5%
Ki [4]: 17.5 nM
Activity [5]: < 5%

O=[N+]([O-])c1ccc(CN2CCN(CCCc3ccccc3)CC2)cc1
Ratio Ki (Cavia porcellus): 8.9
Ki [1]: 0.37 nM
Activity [2]: < 5%
Activity [3]: < 5%
Ki [4]: 3.29 nM
Activity [5]: < 5%

O=[N+]([O-])c1cccc(CN2CCN(CCCc3ccccc3)CC2)c1
Ratio Ki (Cavia porcellus): 1.7
Ki [1]: 0.93 nM
Activity [2]: < 5%
Activity [3]: < 5%
Ki [4]: 1.59 nM
Activity [5]: < 5%

COc1ccc(CCN2CCN(CCCc3ccccc3)CC2)cc1OC [[11C]SA4503]
Ki [4]: 89.5 nM

COc1ccc(CN2CCN(CCCc3ccccc3)CC2)cc1
Ratio Ki (Cavia porcellus): 43.2
Ki [1]: 0.76 nM
Activity [2]: < 5%
Activity [3]: < 5%
Ki [4]: 32.8 nM
Activity [5]: < 5%

Brc1ccccc1CN1CCN(CCCc2ccccc2)CC1
Ratio Ki (Cavia porcellus): 6.9
Ki [1]: 0.6 nM
Activity [2]: < 5%
Activity [3]: < 5%
Ki [4]: 4.12 nM
Activity [5]: < 5%

Ic1cccc(CN2CCN(CCCc3ccccc3)CC2)c1
Ratio Ki (Cavia porcellus): 2.6
Ki [1]: 0.39 nM
Activity [2]: < 5%
Activity [3]: < 5%
Ki [4]: 1.03 nM
Activity [5]: < 5%

O=[N+]([O-])c1ccccc1CN1CCN(CCCc2ccccc2)CC1
Ratio Ki (Cavia porcellus): 1.4
Ki [1]: 2.8 nM
Activity [2]: < 5%
Activity [3]: < 5%
Ki [4]: 3.79 nM
Activity [5]: < 5%

Fc1cccc(CN2CCN(CCCc3ccccc3)CC2)c1
Ratio Ki (Cavia porcellus): 10.2
Ki [1]: 1.36 nM
Activity [2]: < 5%
Activity [3]: < 5%
Ki [4]: 13.8 nM
Activity [5]: < 5%

c1ccc(CCCN2CCN(Cc3ccccc3)CC2)cc1
Ratio Ki (Cavia porcellus): 52
IC50 [6]: 1.89 nM
IC50 [7]: > 100 nM
Ki [1]: 0.66 nM
IC50 [8]: 1.47 nM
Activity [2]: < 5%
IC50 (D(2) dopamine receptor): > 100 nM
Activity [3]: < 5%
Ratio IC50 [9]: 0.8
Ki [4]: 34.3 nM
IC50 [10]: 20 nM
Activity [5]: < 5%

COc1cccc(CN2CCN(CCCc3ccccc3)CC2)c1
Ratio Ki (Cavia porcellus): 16.3
Ki [1]: 0.87 nM
Activity [2]: < 5%
Activity [3]: < 5%
Ki [4]: 14.2 nM
Activity [5]: < 5%

COc1ccc2c(c1)[C@]13CCCC[C@@H]1[C@H](C2)N(C)CC3 [DEXTROMETHORPHAN]
IC50 [6]: 15.2 nM
IC50 [8]: 232 nM

From ChEMBL document CHEMBL1142308, “Synthesis and structure-activity relationships of N-(3-phenylpropyl)-N'-benzylpiperazines: Potent ligands for sigma1 and sigma2 receptors” (Bioorg Med Chem, 2008)
